Reference: ChEMBL document CHEMBL1151937, “Synthesis and evaluation of an acyl-chain unsaturated analog of the Th2 biasing, immunostimulatory glycolipid, OCH” (Bioorg Med Chem Lett, 2009)
The source made the active and inactive calls. No cut-off for these calls is given here.

What was measured:
Format in all cases: functional, cell-based
Splenocyte [1] = experiment: Stimulation of mouse splenocyte proliferation by [3H]thymidine after 48 hrs by incorporation assay
Procedure, shortened: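 Mouse splenocytes exposed to lipid at varying concentrations; proliferation read out as tritiated thymidine incorporation. Values are means of duplicate wells.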

iNKT = experiment: Stimulation of human iNKT cell proliferation
Splenocyte [2] = experiment: Stimulation of IFN-gamma production in C57BL/6 mouse splenocytes after 48 hrs by ELISA
Procedure, shortened: (§1)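 C57BL/6 mouse splenocytes cultured 48 h with lipid over a range of concentrations; IL-4 and IFNγ measured in culture supernatants by standard sandwich ELISA. Values are means of duplicate wells.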

Splenocyte [3] = experiment: Stimulation of IL4 production in C57BL/6 mouse splenocytes after 48 hrs by ELISA; procedure, shortened: as §1

| SMILES | Activity (Splenocyte [1]) | Activity (iNKT) | Activity (Splenocyte [2]) | Activity (Splenocyte [3]) |
| --- | --- | --- | --- | --- |
| CCCCC/C=C\C/C=C\CCCCCCCCCC(=O)N[C@@H](CO[C@H]1O[C@H](CO)[C@H](O)[C@H](O)[C@H]1O)[C@H](O)[C@H](O)CCCCCCCCCCCCCC | Active | Active | – | – |
| CCCCC/C=C\C/C=C\CCCCCCCCCC(=O)N[C@@H](CO[C@H]1O[C@H](CO)[C@H](O)[C@H](O)[C@H]1O)[C@H](O)CCCCCC | Active | inactive | Active | Active |
| CCCCCCCCCCCCCCCCCCCC(=O)N[C@@H](CO[C@H]1O[C@H](CO)[C@H](O)[C@H](O)[C@H]1O)[C@H](O)[C@H](O)CCCCC | Active | inactive | inactive | inactive |
| CCCCCCCCCCCCCCCCCCCCCCCC(=O)N[C@@H](CO[C@H]1O[C@H](CO)[C@H](O)[C@H](O)[C@H]1O)[C@H](O)[C@H](O)CCCCC | Active | Active | – | – |
| CCCCCCCCCCCCCCCCCCCC(=O)N[C@@H](CO[C@H]1O[C@H](CO)[C@H](O)[C@H](O)[C@H]1O)[C@H](O)CCCCCC | Active | inactive | inactive | inactive |
